The IC50 is the midpoint of a concentration-inhibition curve. A higher IC50 goes with lower potency.

Test [1] addresses T1, Neprilysin (Oryctolagus cuniculus, UniProt P08049).
T1 sequence (P08049 whole entry): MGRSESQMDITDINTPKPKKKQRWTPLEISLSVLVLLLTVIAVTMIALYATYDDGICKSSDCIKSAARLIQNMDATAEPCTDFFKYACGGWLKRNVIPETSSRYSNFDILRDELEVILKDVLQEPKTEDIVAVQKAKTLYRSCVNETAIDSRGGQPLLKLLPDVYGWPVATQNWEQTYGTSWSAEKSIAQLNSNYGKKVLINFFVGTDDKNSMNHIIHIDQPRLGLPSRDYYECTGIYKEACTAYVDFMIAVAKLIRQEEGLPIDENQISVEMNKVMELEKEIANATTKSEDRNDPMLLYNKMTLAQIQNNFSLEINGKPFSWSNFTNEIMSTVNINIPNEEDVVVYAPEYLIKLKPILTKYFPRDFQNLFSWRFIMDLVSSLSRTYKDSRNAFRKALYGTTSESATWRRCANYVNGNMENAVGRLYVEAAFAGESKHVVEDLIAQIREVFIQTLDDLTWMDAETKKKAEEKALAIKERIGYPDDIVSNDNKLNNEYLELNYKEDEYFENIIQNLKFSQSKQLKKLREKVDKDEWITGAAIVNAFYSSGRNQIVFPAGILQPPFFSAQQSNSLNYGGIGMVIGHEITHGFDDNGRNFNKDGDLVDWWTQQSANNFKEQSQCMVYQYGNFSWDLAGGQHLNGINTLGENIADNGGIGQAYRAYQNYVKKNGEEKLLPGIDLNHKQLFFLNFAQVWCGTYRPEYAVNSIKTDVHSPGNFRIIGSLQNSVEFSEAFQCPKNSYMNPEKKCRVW
Briefly: In vitro inhibitory activity against neutral endopeptidase (NEP). Put shortly:
(§1)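 Purified rabbit kidney NEP (EC 24.11) was the enzyme source, with [³H]Leu-enkephalin as the substrate.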

The subject of test [2] is Rattus norvegicus. As to the kind of experiment: Tested for in vivo Antihypertensive activity in DOCA rat by giving peroral dose of 30 mg/kg. To be noted: route oral. The class given is functional. The essentials: (§2)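 Male Sprague-Dawley rats (100–150 g) had DOCA-Na hypertension induced and were used 17–21 days later if mean BP was >150 mmHg. Rats were not fasted. Mean BP was recorded after 90-min equilibration. Dosing was sc in TRIS buffer (2 mL/kg) or po in 0.4% aqueous methylcellulose (4 mL/kg). The maximum BP fall over 4 h versus vehicle controls was taken, averaged over four or more animals.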

Test [3] has as its target T2, Angiotensin-converting enzyme (Oryctolagus cuniculus, UniProt P12822).
T2 sequence (P12822 whole entry): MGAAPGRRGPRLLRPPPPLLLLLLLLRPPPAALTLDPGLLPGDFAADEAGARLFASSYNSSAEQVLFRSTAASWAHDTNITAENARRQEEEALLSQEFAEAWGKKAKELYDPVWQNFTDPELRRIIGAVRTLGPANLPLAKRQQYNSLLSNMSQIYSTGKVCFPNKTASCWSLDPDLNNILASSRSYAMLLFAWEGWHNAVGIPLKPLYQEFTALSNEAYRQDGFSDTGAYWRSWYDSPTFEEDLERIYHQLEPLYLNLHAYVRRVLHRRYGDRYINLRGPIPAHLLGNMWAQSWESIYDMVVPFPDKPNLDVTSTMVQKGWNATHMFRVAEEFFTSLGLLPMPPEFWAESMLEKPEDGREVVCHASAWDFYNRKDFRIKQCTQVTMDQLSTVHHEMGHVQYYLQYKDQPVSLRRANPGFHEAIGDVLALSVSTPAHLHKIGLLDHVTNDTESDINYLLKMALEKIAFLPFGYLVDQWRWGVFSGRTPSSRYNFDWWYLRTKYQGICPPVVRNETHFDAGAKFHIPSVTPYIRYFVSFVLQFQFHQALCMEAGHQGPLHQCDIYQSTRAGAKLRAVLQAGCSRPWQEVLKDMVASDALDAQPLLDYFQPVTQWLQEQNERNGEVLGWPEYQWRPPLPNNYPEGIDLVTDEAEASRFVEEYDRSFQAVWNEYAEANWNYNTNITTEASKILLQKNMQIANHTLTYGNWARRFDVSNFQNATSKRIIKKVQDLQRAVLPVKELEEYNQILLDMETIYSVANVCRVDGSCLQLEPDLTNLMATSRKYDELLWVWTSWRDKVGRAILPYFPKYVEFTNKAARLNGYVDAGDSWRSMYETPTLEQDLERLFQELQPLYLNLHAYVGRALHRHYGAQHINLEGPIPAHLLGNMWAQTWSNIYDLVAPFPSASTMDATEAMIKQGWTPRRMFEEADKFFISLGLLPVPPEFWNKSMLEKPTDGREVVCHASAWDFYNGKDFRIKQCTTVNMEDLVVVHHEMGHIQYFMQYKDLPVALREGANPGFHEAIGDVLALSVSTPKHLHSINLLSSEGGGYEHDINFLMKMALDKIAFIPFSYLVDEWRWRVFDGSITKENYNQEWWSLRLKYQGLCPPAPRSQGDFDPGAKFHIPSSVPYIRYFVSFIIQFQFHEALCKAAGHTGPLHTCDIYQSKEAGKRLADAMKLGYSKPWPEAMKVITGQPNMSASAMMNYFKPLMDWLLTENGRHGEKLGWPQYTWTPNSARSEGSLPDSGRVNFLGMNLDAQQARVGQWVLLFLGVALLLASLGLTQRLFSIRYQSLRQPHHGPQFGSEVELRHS
As to the kind of experiment: Tested in vitro for its inhibitory activity against angiotensin converting enzyme.

In test [4] the test system is Rattus norvegicus. Briefly: In vivo potentiation of ANF induced hypotension in rat, following subcutaneous dose of 30 mg/kg. It counts as functional. The essentials: (§3)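 Conscious male SHR (270–300 g) had caudal artery and jugular vein cannulae placed under ether. After at least 90 min of stabilization, ANF 103-125 or 99-126 was given as an iv bolus at a submaximal dose. 60–90 min later, drug or vehicle (0.2% aqueous methylcellulose with 20% Tris-HCl) was given sc. ANF was repeated 15 min after dosing, and the response was compared with vehicle controls. Values are means of four or more animals.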

Test [5] concerns Rattus norvegicus. As to the kind of experiment: Tested for in vivo Antihypertensive activity in DOCA rat by giving subcutaneous dose of 30 mg/kg. The class given is functional. Put shortly: as §2
The target of test [6] is T1, Neprilysin. As to the kind of experiment: Ttested for its inhibitory activity against neutral endopeptidase (NEP). Put shortly:
as §1

The test system of test [7] is Rattus norvegicus. Briefly: Tested for in vivo Antihypertensive activity in DOCA rat by giving peroral dose of 1 mg/Kg. It counts as functional. The essentials: as §2
The subject of test [8] is Rattus norvegicus. As to the kind of experiment: Tested for in vivo Antihypertensive activity in DOCA rat by giving subcutaneous dose of 3 mg/kg. It counts as functional. Put shortly:
as §2

Test [9] deals with Rattus norvegicus. Briefly: Tested for in vivo Antihypertensive activity in DOCA rat by giving peroral dose of 10 mg/kg. The class given is functional. The note with it: route oral. Put shortly: as §2
The subject of test [10] is Rattus norvegicus. Briefly: In vivo potentiation of ANF Induced Hypotension in rat was determined by giving peroral dose of 10 mg/kg. The class given is functional. To be noted: route oral.
The subject of test [11] is Rattus norvegicus. Briefly: Tested for in vivo Antihypertensive activity in DOCA rat by giving subcutaneous dose of 1 mg/kg. The class given is functional. Put shortly:
as §2

The subject of test [12] is Rattus norvegicus. As to the kind of experiment: In vivo potentiation of ANF Induced Hypotension in rat was determined by giving subcutaneous dose of 10 mg/kg. The class given is functional. Put shortly: as §3
The subject of test [13] is Rattus norvegicus. As to the kind of experiment: In vivo potentiation of ANF Induced Hypotension in rat was determined by giving subcutaneous dose of 90 mg/kg ANF. The class given is functional.
The subject of test [14] is Rattus norvegicus. Briefly: Tested for in vivo Antihypertensive activity in DOCA rat by giving subcutaneous dose of 10 mg/kg. It counts as functional. Put shortly:
as §2

Test [15] deals with Rattus norvegicus. As to the kind of experiment: Tested for in vivo Antihypertensive activity in DOCA rat by giving peroral dose of 3 mg/Kg. The class given is functional. The essentials: as §2

Bounds are passed on as bounds.

Regarding `Cc1ccc(CSC[C@@H](NC(=O)[C@H](CS)Cc2ccccc2)C(=O)O)cc1`, the IC50 came out at 20 nM in test [1] and 1200 nM in test [3]. For the same compound, the figures for the Delta blood pressure in test [2], in test [4] and in test [5] were 28 mmHg, 48 mmHg and 33 mmHg, respectively.

Consider `COc1ccc(CSC[C@@H](NC(=O)[C@H](CS)Cc2ccccc2)C(=O)O)cc1`, for which the values for the Delta blood pressure in [2] and in test [4] were 0 mmHg and 23 mmHg, respectively. The IC50 in test [6] worked out at 17 nM.

As to `CSCC[C@@H](NC(=O)[C@@H](CS)Cc1ccccc1C)C(=O)O`, the figures for the Delta blood pressure in test [7] and in test [8] were 24 mmHg and 43 mmHg, respectively. Further, the IC50 in test [1] was 7 nM; in test [3] it was 100 nM.

As to `CC(C)(C)SC[C@@H](NC(=O)[C@@H](CS)Cc1ccccc1)C(=O)O`, the IC50 in test [1] was 49 nM; in test [3] it was 170 nM. Moreover, the Delta blood pressure in [2] came out at 17 mmHg; in test [4], 25 mmHg.

As for `Cc1ccc(CSC[C@@H](NC(=O)[C@H](CS)Cc2ccccc2)C(N)=O)cc1`, the Delta blood pressure is 46 mmHg in [9], 17 mmHg in test [8] and 17 mmHg in test [4]. Moreover, the IC50 in [1] is > 300 nM.

Take `CC(=O)SC[C@H](Cc1ccccc1)C(=O)N[C@H](CSCc1ccc(C)cc1)C(=O)O`: in test [10], the Delta blood pressure was 20 mmHg.

For the compound `CSC[C@@H](NC(=O)[C@@H](CS)Cc1ccccc1)C(=O)O`, the IC50 in [1] was determined as 1.5 nM; in [3], 77 nM. Further, the Delta blood pressure in test [2] turned out to be 0 mmHg; in test [4], 30 mmHg.

For the compound `CSCC[C@@H](NC(=O)C(CS)Cc1ccccc1)C(=O)O` (some centres undefined), the IC50 came to 4 nM in test [1] and 120 nM in test [3]. Besides, the Delta blood pressure is 18 mmHg in test [2], 25 mmHg in test [4] and 42 mmHg in [5].

As to `C[C@H](CS)C(=O)N[C@H](CSCc1ccccc1)C(=O)O`, the IC50 in [1] was 46 nM; in test [3], 58 nM. The values for the Delta blood pressure in [4] and in [5] were 19 mmHg and 0 mmHg, respectively.

`CSCC[C@@H](NC(=O)[C@@H](CSC(C)=O)Cc1ccccc1)C(=O)O` yielded a Delta blood pressure in test [5] of 48 mmHg.

For `Cc1ccc(CSC[C@@H](NC(=O)[C@@H](CS)Cc2cccc3ccccc23)C(=O)O)cc1`, the Delta blood pressure in test [9] is 8 mmHg; in test [11], 47 mmHg; in test [2], 33 mmHg; in test [8], 26 mmHg; in test [4] it was 0 mmHg. The IC50 is 2 nM in test [1] and > 1000 nM in test [3].

On to `CC(=O)SC[C@@H](Cc1ccccc1)C(=O)N[C@H](CSCc1ccc(C)cc1)C(=O)O`, for which the Delta blood pressure is given as 42 mmHg in [12] and 48 mmHg in test [5].

In the case of `CSCC[C@@H](NC(=O)C1(CS)CCCC1)C(=O)O`, the IC50 in test [1] is 3.5 nM; in test [3] it was 700 nM. This compound returned a Delta blood pressure in [5] of 24 mmHg.

Consider `Cc1ccc(CSC[C@@H](NC(=O)[C@@H](CS)Cc2ccccc2)C(=O)O)cc1C`, for which the Delta blood pressure in test [4] stood at 23 mmHg. In test [6], the IC50 was found to be 370 nM.

On to `O=C(N[C@H](CSCc1ccccc1)C(=O)O)[C@@H](CS)Cc1ccc(Cl)cc1`, for which the IC50 in test [1] was 3 nM; in test [3] it was 44 nM. The Delta blood pressure was found to be 20 mmHg in [2] and 19 mmHg in [4].

As for `Cc1ccc(CSC[C@@H](NC(=O)[C@@H](CS)Cc2ccccc2)C(=O)O)cc1`, the IC50 in test [1] was 11 nM; in test [3], 19 nM. In addition, the Delta blood pressure in [4] is 48 mmHg; in test [5], 17 mmHg.

The compound `CSCC[C@@H](NC(=O)[C@@H](CSC(=O)c1ccccc1)Cc1ccccc1)C(N)=O` returned a Delta blood pressure in test [5] of 0 mmHg.

With `CC(=O)SC[C@H](Cc1ccccc1)C(=O)N[C@H](CSCc1ccc(C)cc1)C(N)=O`, the Delta blood pressure in test [9] and in test [12] was 0 mmHg throughout.

As to `O=C(N[C@H](CSCc1ccccc1)C(=O)O)[C@H](CS)Cc1ccccc1`, the IC50 in test [1] was 32 nM; in [3], > 1000 nM. Further, the Delta blood pressure in test [13] was 45 mmHg; in [5] it was 55 mmHg; in test [14], 21 mmHg.

`CSCC[C@@H](NC(=O)[C@@H](CSC(C)=O)Cc1ccccc1)C(N)=O`: the Delta blood pressure in [15] was 39 mmHg; in test [4] it was 23 mmHg.

As for `O=C(N[C@H](CSCc1ccccc1)C(=O)O)[C@@H](CS)Cc1ccccc1`, the IC50 in test [1] was found to be 9 nM; in [3], 24 nM. The results for the Delta blood pressure in test [4] (30 mg/kg), in test [5] and in test [14] were 35 mmHg, 30 mmHg and 17 mmHg, respectively.

With `CSCC[C@@H](NC(=O)C(CSC(C)=O)Cc1ccccc1)C(=O)N1CCCCC1` (some centres undefined), the Delta blood pressure in test [8] was found to be 3 mmHg; in test [4], 38 mmHg; in [14], 32 mmHg.

`O=C(N[C@H](CSCc1ccccc1)C(=O)O)C(CS)Cc1ccccc1` (single isomer, unassigned): the results for the IC50 in [1] and in test [3] were 14 nM and 1250 nM, respectively. Besides, the Delta blood pressure turned out to be 18 mmHg in [2] and 19 mmHg in test [4] (30 mg/kg).

(Values after ChEMBL document CHEMBL1127600, “Mercaptoacyl amino acid inhibitors of atriopeptidase. 1. Structure-activity relationship studies of methionine and S-alkylcysteine derivatives” (J Med Chem, 1994).)
